Test results: ChEMBL document CHEMBL4811233, “Synthesis, Structure-Activity Relationships, and Antiviral Activity of Allosteric Inhibitors of Flavivirus NS2B-NS3 Protease” (J Med Chem, 2021)
The source made the active and inactive calls. No cut-off for these calls is given here.

Experiments:
Zika virus [1] = test: Antiviral activity against Zika virus infected in human U87 cells assessed as reduction in infectious virus in supernatant by measuring infection of Vero cells preincubated with viral infected […] cells for 48 hrs and measured following infection of supernatants with Vero cells for 7 days by microscopy; format: functional; conditions: U-87 MG
Method in brief: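 U87 cells (2×10^4/well, DMEM with 2% FBS monolayer) infected with ZIKV FLR strain (passage-3 stock) at MOI 0.01 for 1 h, then washed. Compound added in triplicate for 48 h at 37 °C. Supernatant half-log dilutions are titrated on Vero cells in quadruplicate for 7 days, with CPE read by microscopy plus MTT. EC68 is the half-log TCID50 reduction versus control; ≥2 independent experiments.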

Genome polyprotein [2] = target: Genome polyprotein (West Nile virus, UniProt P06935); test: Inhibition West Nile virus NS3B/NS3 protease using 7-amino-4-methylcoumarin as substrate by fluorescence assay
Nonstructural protein 3 = Nonstructural protein 3 (Zika virus, UniProt A0A024AXB9); test: Inhibition Zika virus NS2B (47 to 95 residues)/NS3 (1 to 170 residues) protease expressed in Escherichia coli BL21 using 7-amino-4-methylcoumarin as substrate by fluorescence assay
Method in brief: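 Single-chain NS2B(47–95)–Gly4-Ser-Gly4–NS3(1–170) enzyme at 1 nM in 20 mM HEPES pH 7.3 with 0.05% Triton X-100. Compound (1 nM–10 µM, triplicate) is preincubated 10 min before adding Bz-Nle-Lys-Lys-Arg-AMC at 20 µM. Fluorescence (Ex 360/Em 460 nm) is read every 30 s. IC50 comes from dose-response fitting of initial velocities, 3 independent experiments with SD.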

Genome polyprotein [3] = target: Genome polyprotein (dengue virus type 2, UniProt P29990); test: Inhibition Dengue serotype-2 NS3B/NS3 protease using 7-amino-4-methylcoumarin as substrate by fluorescence assay
Zika virus [4] = test: Antiviral activity against Zika Serotype 2 infected mouse model assessed as inhibition of viral load in plasma at 30 mg/kg treated for 3 days; format: functional; conditions: 72 h, time 3 day
Zika virus [5] = test: Antiviral activity against Zika Serotype 2 infected mouse model assessed as inhibition of viral load in brain at 30 mg/kg treated for 3 days; format: functional; conditions: 72 h, time 3 day
U-87 MG = test: Cytotoxicity against human U87 cells assessed as inhibition of proliferation at 10 uM by MTT assay; format: cell-based; conditions: u-87mg atcc
Vero = test: Cytotoxicity against African green monkey Vero cells assessed as inhibition of proliferation at 10 uM by MTT assay; format: cell-based; conditions: chlorocebus sabaeus
Zika virus [6] = test: Antiviral activity against Zika virus infected in human U87 cells assessed as inhibition of viral replication at 10 uM; format: functional, organism-based

Chain of Genome polyprotein (dengue virus type 2, UniProt P29990) (P29990 1346-1475 limits assumed): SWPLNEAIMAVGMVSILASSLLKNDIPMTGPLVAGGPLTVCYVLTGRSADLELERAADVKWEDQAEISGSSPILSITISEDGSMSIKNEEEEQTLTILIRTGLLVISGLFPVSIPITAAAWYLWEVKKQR
Chain of Genome polyprotein (dengue virus type 2, UniProt P29990) (P29990 1476-2093 limits assumed): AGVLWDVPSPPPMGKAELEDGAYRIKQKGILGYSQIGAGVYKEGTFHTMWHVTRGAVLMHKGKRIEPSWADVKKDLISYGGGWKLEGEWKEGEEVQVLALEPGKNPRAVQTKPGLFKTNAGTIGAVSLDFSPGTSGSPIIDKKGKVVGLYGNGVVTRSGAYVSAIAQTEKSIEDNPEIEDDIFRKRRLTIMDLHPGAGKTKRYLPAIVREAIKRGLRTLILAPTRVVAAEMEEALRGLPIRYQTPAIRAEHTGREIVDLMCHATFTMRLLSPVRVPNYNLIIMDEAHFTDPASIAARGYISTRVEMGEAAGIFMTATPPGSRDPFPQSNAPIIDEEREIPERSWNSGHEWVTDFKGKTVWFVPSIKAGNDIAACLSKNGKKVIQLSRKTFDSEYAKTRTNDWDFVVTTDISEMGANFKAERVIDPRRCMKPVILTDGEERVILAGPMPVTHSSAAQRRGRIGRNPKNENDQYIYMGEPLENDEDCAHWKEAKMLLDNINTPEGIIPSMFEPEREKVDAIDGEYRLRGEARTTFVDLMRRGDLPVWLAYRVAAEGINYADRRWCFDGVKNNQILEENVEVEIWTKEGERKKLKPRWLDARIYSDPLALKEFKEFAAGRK
Chain of Nonstructural protein 3 (A0A024AXB9 whole entry, the tested form may be a part): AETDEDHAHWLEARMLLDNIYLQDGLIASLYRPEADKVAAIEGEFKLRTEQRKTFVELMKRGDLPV
Chain of Genome polyprotein (West Nile virus, UniProt P06935) (P06935 1371-1501 limits assumed): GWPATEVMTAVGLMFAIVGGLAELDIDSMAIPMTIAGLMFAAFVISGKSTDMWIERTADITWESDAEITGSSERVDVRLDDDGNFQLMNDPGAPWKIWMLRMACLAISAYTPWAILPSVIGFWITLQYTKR
Chain of Genome polyprotein (West Nile virus, UniProt P06935) (P06935 1502-2120 limits assumed): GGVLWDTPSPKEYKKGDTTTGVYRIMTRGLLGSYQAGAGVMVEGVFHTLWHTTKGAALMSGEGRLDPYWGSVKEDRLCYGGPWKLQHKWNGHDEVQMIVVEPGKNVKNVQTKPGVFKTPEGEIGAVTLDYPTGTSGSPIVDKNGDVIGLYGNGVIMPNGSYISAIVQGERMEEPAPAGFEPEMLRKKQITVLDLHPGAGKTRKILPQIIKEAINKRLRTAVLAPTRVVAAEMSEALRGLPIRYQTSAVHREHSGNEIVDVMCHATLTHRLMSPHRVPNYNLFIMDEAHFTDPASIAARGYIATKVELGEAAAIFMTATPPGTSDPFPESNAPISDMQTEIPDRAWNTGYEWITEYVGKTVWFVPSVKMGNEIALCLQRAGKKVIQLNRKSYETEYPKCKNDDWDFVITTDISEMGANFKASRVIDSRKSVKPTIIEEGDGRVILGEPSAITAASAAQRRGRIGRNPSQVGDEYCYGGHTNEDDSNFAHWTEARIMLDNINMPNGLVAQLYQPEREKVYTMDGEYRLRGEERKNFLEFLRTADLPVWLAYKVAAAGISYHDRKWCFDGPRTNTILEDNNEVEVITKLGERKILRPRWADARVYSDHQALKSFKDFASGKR

Structure (SMILES)	EC68 (Zika virus [1])	IC50 (Genome polyprotein [2])	IC50 (Nonstructural protein 3)	IC50 (Genome polyprotein [3])	inhibition in vivo at 30 mg/kg (Zika virus [4])	inhibition in vivo at 30 mg/kg (Zika virus [5])	Activity (U-87 MG)	Activity (Vero)	inhibition (Zika virus [6])
NC(=O)c1ccc(-c2ncc(OCC3CCNCC3)nc2-c2ccc(-c3ccoc3)cc2)cc1	2.5 µM	1340 nM	1100 nM	980 nM	–	–	–	–	–
NCc1ccc(-c2ncc(OCC3CCNCC3)nc2-c2ccc3[nH]ccc3c2)cc1	2.5 µM	930 nM	–	640 nM	–	–	–	–	–
NCc1ccc(-c2ccc(NCC3CCNCC3)nc2-c2ccc(-c3ccoc3)cc2)cc1	1.2 µM	1300 nM	790 nM	860 nM	–	–	–	–	–
NCc1ccc(-c2ncc(OCC3CCNCC3)nc2-c2ccc(-c3ccoc3)cc2)cc1	0.3 µM	780 nM	–	590 nM	96%	98%	–	–	–
NCc1ccc(-c2ncc(NCC3CCNCC3)nc2-c2ccc(-c3ccoc3)cc2)cc1	1.2 µM	510 nM	400 nM	290 nM	–	–	–	–	–
NCc1ccc(-c2ncc(OCC3CCNCC3)nc2-c2ccc(-c3cn[nH]c3)cc2)cc1	2.5 µM	–	760 nM	210 nM	–	–	–	–	–
CC(C)(C)c1ccc(-c2ncc(OCC3CCNCC3)nc2-c2ccc(C(C)(C)C)cc2)cc1	5 µM	9500 nM	3100 nM	8400 nM	–	–	–	–	–
NCc1ccc(-c2ncc(OCC3CCNCC3)nc2-c2ccc(C3CCOCC3)cc2)cc1	0.6 µM	820 nM	130 nM	2400 nM	–	–	Non-Toxic	Non-Toxic	–
NCc1ccc(-c2ncc(OCC3CCNCC3)nc2-c2ccc(C3CCOCC3)nc2)cc1	3 µM	–	1000 nM	–	–	–	Non-Toxic	Non-Toxic	–
NCc1ccc(-c2ncc(OCC3CCNCC3)nc2-c2ccc(O)cc2)cc1	> 10 µM	–	–	–	–	–	–	–	inactive
Brc1ccc(-c2ncc(OCC3CCNCC3)nc2-c2ccc(Br)cc2)cc1	> 10 µM	> 50000 nM	21700 nM	35000 nM	–	–	–	–	–
CNCc1ccc(-c2ncc(OCC3CCNCC3)nc2-c2ccc(-c3ccoc3)cc2)cc1	1.2 µM	870 nM	–	730 nM	–	–	–	–	–
